# Only some compounds are listed: those with a hit (about 3% of all), similar ones and a draw of the others.
# UBC13 inh: blocks human UBC13 polyubiquitin chain formation; TR-FRET; P61088; AID 485273; 330,000 compounds, 0.47% hits; inhibition, % at 20 µM; in the data active = inhibition above about 45%, passing the limit was not always enough
# MEKK2wt PB1 HTS: raises or lowers MEK5 binding to wildtype human MEKK2 PB1 domain; 290,000 compounds, 1.1% hits; AID 1531; Q9Y2U5; binding response (% of control), % at 10 µM; bead flow cytometry, Alexa488-MEK5 binding to MEKK2 WT; actives lie on both sides; in the data active = binding response below about 67% or above about 130%
# UCH37 inh: human UCH37 deubiquitinating enzyme inhibition | Q9Y5K5 | purified proteasome/UCH37, Ub-AMC cleavage fluorescence | inhibition, % (no concentration beside the values) | 330,000 compounds, 0.33% hits;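 active = mean inhibition over replicate wells above about 20%, limit read from the data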;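 note: 0% = compound-free wells with enzyme and 100% = wells lacking proteasome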
#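 Material: human UCH37 enzyme supplied as purified proteasome complex / Amount: 0.15 nM proteasome as dispensed / Buffer or medium: pH 7.4 Tris-HCl (50 mM) with ovalbumin, ATP-MgCl2, DTT / Times: preincubation 30 min, reaction 25 min, room temperature / Technique: AMC fluorescence from Ub-AMC cleavage, excitation 355 nm, emission 460 nm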
# MEKK2mut PB1 HTS: signal of MEK5 binding to mutant human MEKK2 PB1 domain | 290,000 compounds, 0.35% hits | bead flow cytometry, Alexa488-MEK5 binding to MEKK2 mutant | percent response, % at 10 µM; in the data active = percent response above about 24%, passing the limit was not always enough
# Apaf1 inhib: human Apaf-1 inhibition. O14727. reconstituted apoptosome caspase-3 activity, DEVD-Rh110 fluorescence. inhibition, % at 20 µM. 330,000 compounds, 0.71% hits; active = inhibition of at least 40% at 20 µM;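 note: plate controls were DMSO wells for no effect and DEVD-CHO caspase inhibitor wells for full effect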
# Target sequence (O14727 whole entry, looked up): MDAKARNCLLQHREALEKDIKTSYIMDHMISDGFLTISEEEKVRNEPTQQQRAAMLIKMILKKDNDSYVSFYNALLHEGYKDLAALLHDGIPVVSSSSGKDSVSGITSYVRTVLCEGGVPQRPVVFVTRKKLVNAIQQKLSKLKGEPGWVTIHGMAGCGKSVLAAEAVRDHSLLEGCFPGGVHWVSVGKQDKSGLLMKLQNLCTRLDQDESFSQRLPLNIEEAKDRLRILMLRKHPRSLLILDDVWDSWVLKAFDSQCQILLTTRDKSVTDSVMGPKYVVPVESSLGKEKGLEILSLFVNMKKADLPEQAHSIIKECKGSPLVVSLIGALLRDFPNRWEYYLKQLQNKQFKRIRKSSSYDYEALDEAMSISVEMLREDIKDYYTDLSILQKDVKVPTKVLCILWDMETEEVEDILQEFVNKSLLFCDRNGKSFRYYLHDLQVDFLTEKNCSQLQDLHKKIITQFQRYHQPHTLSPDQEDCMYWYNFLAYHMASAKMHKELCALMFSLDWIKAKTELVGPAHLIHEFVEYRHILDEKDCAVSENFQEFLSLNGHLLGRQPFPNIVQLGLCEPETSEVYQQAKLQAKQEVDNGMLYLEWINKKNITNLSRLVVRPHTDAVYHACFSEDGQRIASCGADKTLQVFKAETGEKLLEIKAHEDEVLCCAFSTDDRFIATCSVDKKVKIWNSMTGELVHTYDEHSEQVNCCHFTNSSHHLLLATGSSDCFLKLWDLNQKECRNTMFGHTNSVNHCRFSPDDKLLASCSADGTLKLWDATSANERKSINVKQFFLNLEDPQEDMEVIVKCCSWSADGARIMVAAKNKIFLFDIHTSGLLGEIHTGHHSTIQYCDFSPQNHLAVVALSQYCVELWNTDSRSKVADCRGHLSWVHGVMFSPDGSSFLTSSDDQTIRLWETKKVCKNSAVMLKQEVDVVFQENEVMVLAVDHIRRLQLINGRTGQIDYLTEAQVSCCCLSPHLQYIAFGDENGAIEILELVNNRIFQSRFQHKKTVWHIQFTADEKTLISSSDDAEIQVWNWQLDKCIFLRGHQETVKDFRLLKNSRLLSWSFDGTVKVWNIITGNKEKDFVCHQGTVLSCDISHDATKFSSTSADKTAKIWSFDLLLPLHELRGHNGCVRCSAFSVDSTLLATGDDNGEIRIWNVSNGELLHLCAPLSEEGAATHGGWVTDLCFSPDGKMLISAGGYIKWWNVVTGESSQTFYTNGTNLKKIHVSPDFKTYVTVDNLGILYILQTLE
#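 Assay system – apoptosome proteins · Medium – Hepes buffer, pH 7.5 · Also added – cytochrome c with DEVD-Rh110 · Timing – 30 min compound preincubation, 50 min activation, room temperature · Detection – Rh110 fluorescence, excitation 480 nm, emission 540 nm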
# MEKK3 PB1 HTS: modulators (inhibitors or enhancers) of MEK5 binding to human MEKK3 PB1 domain; bead-based flow cytometry, Alexa488-MEK5 binding to MEKK3; actives lie on both sides; 0 = blocked by unlabeled MEK5, 100 = vehicle; binding response (% of control), % at 10 µM; 290,000 compounds, 1.4% hits; AID 1529;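 active = binding response more than 3 SD above or below the average of its plate-row segment, actives on both sides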;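 note: Alexa488 bead fluorescence after subtracting the streptavidin-only scavenger bead signal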
# MEKK2wt confirm: raises or lowers MEK5 binding to wildtype human MEKK2, retest; AID 1892; 5,900 compounds, 2.4% hits; shares compounds with MEKK3 PB1 HTS; bead flow cytometry, Alexa488-MEK5 binding to MEKK2 WT; actives lie on both sides; binding response (% of control), % at 10 µM; in the data active = binding response below about 16% or above about 210%; inactive = in between
# MEKK2mut-MEK5: signal of MEK5 binding to mutant human MEKK2, retest; shares compounds with MEKK3 PB1 HTS; bead flow cytometry, Alexa488-MEK5 binding to MEKK2 mutant; percent response, % at 10 µM; 5,900 compounds, 2% hits; AID 1893; in the data active = percent response mostly above about 71%, no sharp cut-off; inactive = mostly below about 38%;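 note: higher means compound restores mutant binding toward wildtype level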
# MEKK3 confirm: confirmation of inhibitors of MEK5 binding to human MEKK3; bead flow cytometry, Alexa488-MEK5 binding to MEKK3; stronger effect = lower value; binding response (% of control), % at 10 µM; AID 1894; shares compounds with MEKK3 PB1 HTS; 5,900 compounds, 1.8% hits;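 active = binding response below 72% of control, or above a set upper limit, though filed actives all read lower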;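 note: 100% = DMSO only wells and 0% = binding blocked by excess unlabeled MEK5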
# Starred values were filed as active, the others as inactive; x = not tested or not shown; ! = not active in a repeat; [ ] = dose if it differs, or a comment.
SMILES,UBC13 inh,MEKK2wt PB1 HTS,UCH37 inh,MEKK2mut PB1 HTS,Apaf1 inhib,MEKK3 PB1 HTS,MEKK2wt confirm,MEKK2mut-MEK5,MEKK3 confirm
O=C(Nc1ccc(OCC(=O)N2CCC(Cc3ccccc3)CC2)cc1)c1ccco1,-2,74,0,-6,2,67*[inhibitor],100,-3,101
CCCCNC(=O)N(C)c1nc2ccccc2s1,5,95,-1,-5,-1,106,x,x,x
O=C(NCCc1c[nH]c2ccccc12)C(=O)NCC(c1ccco1)N1CCN(c2ccc(F)cc2)CC1 (centres undefined),6,107,-2,0,9,129*,96,-6,102
OCCNCc1cccc(Br)c1,1,99,0,1,0,100,x,x,x
O=C(C1CCCO1)N1CCN(c2ccccn2)CC1 (centres undefined),7,82,3,-3,-18,73*[inhibitor],100,-1,102
CSCCC(C(=O)OCC(=O)c1ccc(C)c(C)c1)N1C(=O)c2cc(Cl)c(Cl)cc2C1=O (centres undefined),1,2.0*[inhibitor],5,-15,6,2.0*[inhibitor],90,-4,97
C/C(=C/c1oc2ccc(O)cc2c1[N+](=O)[O-])N(C)C,-423,88,9,-1,9,94,x,x,x
Cc1nc(C)c(C(=O)NCc2ccc(Cl)cc2)o1,-3,81,6,-6,-9,76*[inhibitor],99,-2,104
CC(C)N1C(=O)NC2(c3ccccc3)N(C)C(=O)N(C)C12c1ccccc1 (centres undefined),3,99,1,-6,-7,105,x,x,x
O=C(CCS(=O)(=O)c1ccc(Cl)cc1)Nc1cccc(S(=O)(=O)N2CCCCCC2)c1,x,x,2,x,x,x,x,x,x
O=[N+]([O-])c1ccc(N2CCCCC2)cc1NCCOc1ccccc1,-16,101,3,-1,6,97,x,x,x
CC(=O)N1CCOc2ccc(S(=O)(=O)NCCc3ccc(C)cc3)cc21,-7,99,0,-2,2,102,x,x,x
COc1cc2c(C(=O)OCCN(C)C)c(CSc3ccccc3)n(C)c2cc1Br,13,146*,1,-9,13,99,153,28,108
CCC(=O)N(CCc1ccccc1)Cc1cc2cc(OC)ccc2[nH]c1=O,20,120,-65,30,-7,135*,95,1,103
O=C(COc1c(F)c(F)cc(F)c1F)NC(=O)NC1CCCC1,-8,60,1,-8,16,56*[inhibitor],101,5,100
O=C(O)/C=C/c1ccc([N+](=O)[O-])o1,-4,115,12,-55,-5,130*,101,-5,102
CN(C)C(CNC(=O)c1ccc(S(=O)(=O)Nc2ccccc2F)cc1)c1ccco1 (centres undefined),43,x,-10,x,37,x,x,x,x
CC(=O)c1ccc(N2CCN(C(=S)Nc3ccc(Oc4ccccc4)cc3)CC2)cc1,3,105,1,-2,-1,107,x,x,x
CCOC(=O)C1CCCN(C(=O)c2cccc(N3C(=O)c4ccccc4C3=O)c2)C1 (centres undefined),-10,x,4,x,-1,x,x,x,x
Cc1cccc(N2C(=O)c3cccc(Oc4ccc(Cl)cc4)c3C2=O)c1,4,104,3,0,16,130*,99,-4,104
COc1ccccc1C(=O)N/C(=C\c1ccc(Br)cc1)C(=O)NCCCO,10,103,0,-3,-9,98,x,x,x
CC(C)CSc1nnc2[nH]c(=O)cc(N)n12,1,86,1,3,-3,60*[inhibitor],99,-2,100
CCOCCCN1CN(Cc2ccccc2)CNC1=S,1,104,3,0,4,128*,106,4,100
CCc1ccc2c(c1)C(c1ccc(N3CCOCC3)cc1)=NNC(c1ccncc1)=N2,18,131,4,7,17,148*,103,0,104
Cc1cccc(Nc2ncnc3c2cnn3C)c1,-7,89,0,-9,-8,97,x,x,x
SMILES,UBC13 inh,MEKK2wt PB1 HTS,UCH37 inh,MEKK2mut PB1 HTS,Apaf1 inhib,MEKK3 PB1 HTS,MEKK2wt confirm,MEKK2mut-MEK5,MEKK3 confirm
Cc1oc(C)c(C(=O)O)c1C(=O)O,3,55,3,-15,-7,45*[inhibitor],103,4,103
O=C(N/N=C/c1ccc([N+](=O)[O-])o1)c1cn(-c2ccccc2)nc1-c1ccccc1,-30,104,x,0,17,139*,102,9,108
NC(N)=N/N=C/c1ccc(OS(=O)(=O)c2ccccc2)cc1,28,146*,x,21,5,73,129,12,105
CNCC[C@H](Oc1cccc2ccccc12)c1cccs1,18,157*!,4,6,27,111,123,24,100
Cc1ccc(C23CC4CC(CC(NC(=O)NCCN(C)C)(C4)C2)C3)cc1,9,156*,5,31*,15,107,21,-25,35*
CCOC(=O)c1c(NC(=O)c2ccc(N3C(=O)[C@@H]4[C@H](C3=O)[C@H]3C=C[C@@H]4C3)cc2)sc2c1CCCC2,11,108,-127,0,6,145*,97,-4,100
Cc1c(C(=O)N(Cc2ccccc2)Cc2cccs2)cnn1-c1ccc(Cl)cc1,3,129,x,27,12,132*,95,-8,101
Oc1ccc(Cl)cc1/C=C/c1ccc2cccc(O)c2n1,-38,119,3,0,18,128*,94,-8,103
Cc1ccc(C)c2c1cc(C)c1nnc(SCC(=O)c3cccs3)n12,12,112,1,4,-5,148*,99,-6,97
Cc1cc(N2CCCCC2)nc(SCc2ccc(C#N)cc2)n1,12,115,2,4,23,122*,85,0,91
Cc1ccc2[nH]cc(CCNC(=O)CN3C(=O)c4ccccc4C3=O)c2c1,3,109,1,-1,-1,147*,94,-11,91
C=CCN1c2ccccc2[C@]23C[C@@H](C(=O)OC)N(C(=O)CC(C)C)C2=NC(C(=O)OC)=C(C(=O)OC)[C@H]13,13,92,3,-9,17,93,x,x,x
